The test system of assay [1] is A549. The experiment in a line: Cytotoxicity against human A549 cells after 72 hrs by MTT assay. Conditions: A549, 72 h. It counts as functional, cell-based. The method in brief: (§1)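 A549 human NSCLC cells kept in MEM with 10% FBS, penicillin/streptomycin and amphotericin B at 37 °C under humidified 5% CO2. Seeded at 1x10⁴ cells/well and left 24 h, then exposed to a range of concentrations for 48 h or 72 h at 37 °C. MTT (1 mg/mL) added for 4 h, formazan dissolved in DMSO, absorbance read at 540 nm. IC50 taken against untreated controls by log(compound) vs normalized response (variable slope) fit, with 95% CI.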
A general note: Formazan colour is commonly taken as a measure of viable cells.

The subject of assay [2] is A549. The assay is described as follows: Cytotoxicity against human A549 cells after 48 hrs by MTT assay. It counts as functional, cell-based. Conditions: A549, 48 h. The method, boiled down:
as §1

Assay [3] deals with A549. The experiment in a line: Ratio of IC50 for human A549 cells after 48 hrs to IC50 for human A549 cells after 72 hrs. It counts as functional. The method in brief: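 Ratio of the 48 h to the 72 h IC50 in A549 cells. Both IC50s come from the MTT assay (1x10⁴ cells/well, 24 h attachment, then 48 h or 72 h compound exposure). Each was fitted by log(compound) vs normalized response nonlinear regression (variable slope), relative to untreated controls.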

The structures appear in SMILES notation. pIC50: −log10 of the molar value.

In the case of `CC(=O)O[C@@H]1C[C@@]2(C)[C@@H]3CC=C4[C@@H](C[C@H](Sc5ccccc5)C(=O)C4(C)C)[C@]3(C)C(=O)C[C@]2(C)[C@H]1[C@@](C)(O)C(=O)CCC(C)(C)OC(C)=O`, the pIC50 in assay [1] and in assay [2] was less than 4.00 each time.

Consider `CC(=O)OC(C)(C)CCC(=O)[C@](C)(O)[C@H]1[C@H](OC(=O)c2ccccc2)C[C@@]2(C)[C@@H]3CC=C4[C@@H](C[C@H](OC(=O)c5ccccc5)C(=O)C4(C)C)[C@]3(C)C(=O)C[C@]12C`, for which the pIC50 in assay [1] and in assay [2] was less than 4.00 in each case.

Regarding `CC(=O)OC(C)(C)CCC(=O)[C@](C)(O)[C@H]1[C@H](OC(=S)n2ccnc2)C[C@@]2(C)[C@@H]3CC=C4[C@@H](C[C@H](OC(=S)n5ccnc5)C(=O)C4(C)C)[C@]3(C)C(=O)C[C@]12C`, the results for the negative-log IC50 (pIC50) in assay [1] and in assay [2] were 5.16 and 4.83, respectively. Moreover, the “Ratio IC50” value in assay [3] is 2.1.

With `CC(=O)[C@H]1[C@H](O)C[C@@]2(C)[C@@H]3CC=C4[C@@H](C[C@H](O)[C@@H](O)C4(C)C)[C@]3(C)C(=O)C[C@]12C` [HEXANORCUCURBITACIN F], the pIC50 in assay [1] and in assay [2] was less than 4.00 in each case.

With `CC(=O)OC(C)(C)/C=C/[C@H](O)[C@](C)(O)[C@H]1[C@H](O)C[C@@]2(C)[C@@H]3CC=C4[C@@H](C[C@H](O)[C@@H](O)C4(C)C)[C@]3(C)C(=O)C[C@]12C`, the pIC50 in assay [1] and in assay [2] was less than 4.00 in each case.

In the case of `CC(=O)O[C@@H]1C[C@@]2(C)[C@@H]3CC=C4[C@@H](C[C@H](SC(C)=O)C(=O)C4(C)C)[C@]3(C)C(=O)C[C@]2(C)[C@H]1[C@@](C)(O)C(=O)CCC(C)(C)OC(C)=O`, the pIC50 in assay [1] and in assay [2] was less than 4.00 in each case.

As to `COc1cccc2c1C(=O)c1c(O)c3c(c(O)c1C2=O)C[C@@](O)(C(=O)CO)C[C@@H]3O[C@H]1C[C@H](N)[C@H](O)[C@H](C)O1` [DOXORUBICIN], the negative logarithm of the IC50 (pIC50) in assay [1] was 5.93; in assay [2], 5.43. For the same compound, in assay [3], the “Ratio IC50” value is 3.1.

`CC(=O)OC(C)(C)CCC(=O)[C@](C)(O)[C@H]1[C@H](O)C[C@@]2(C)[C@@H]3CC=C4[C@@H](C[C@H](O)C(=O)C4(C)C)[C@]3(C)C(=O)C[C@]12C` [23,24-DIHYDROCUCURBITACIN B]: the negative logarithm of the IC50 (pIC50) in assay [1] was 4.92; in assay [2], 4.70. In addition, the “Ratio IC50” value in assay [3] turned out to be 1.6.

As to `CC(=O)OC(C)(C)CCC(=O)[C@](C)(O)[C@H]1[C@H](O)C[C@@]2(C)[C@@H]3CC=C4[C@@H](C=C(O)C(=O)C4(C)C)[C@]3(C)C(=O)C[C@]12C`, the pIC50 in assay [1] and in assay [2] was less than 4.00 throughout.

Take `CC(=O)O[C@H]1C[C@@H]2C(=CC(=O)[C@@H]3[C@@]2(C)C(=O)C[C@]2(C)[C@@H]([C@@](C)(O)C(=O)CCC(C)(C)OC(C)=O)[C@H](OC(C)=O)C[C@@]32C)C(C)(C)C1=O`: the pIC50 in assay [1] and in assay [2] was less than 4.00 throughout.

On to `CC(=O)O[C@@H]1C[C@@]2(C)[C@@H]3CC=C4[C@@H](C=C(N)C(=O)C4(C)C)[C@]3(C)C(=O)C[C@]2(C)[C@H]1[C@@](C)(O)C(=O)CCC(C)(C)OC(C)=O`, for which the negative logarithm of the IC50 (pIC50) in assay [1] is 4.26; in assay [2], less than 4.00.

As to `CC(=O)OC(C)(C)CCC(=O)[C@](C)(O)[C@H]1C(=O)C[C@@]2(C)[C@@H]3CC=C4[C@@H](C[C@H](O)C(=O)C4(C)C)[C@]3(C)C(=O)C[C@]12C`, the pIC50 was 4.58 in assay [1] and 4.26 in assay [2]. The “Ratio IC50” value in assay [3] was 2.1.

With `CC(=O)O[C@H]1C[C@@H]2C(=CC[C@@H]3[C@@]2(C)C(=O)C[C@]2(C)[C@@H]([C@@](C)(O)C(=O)CCC(C)(C)OC(C)=O)[C@H](OC(C)=O)C[C@@]32C)C(C)(C)C1=O`, the pIC50 in assay [1] was 4.14; in assay [2] it was less than 4.00.

For `CC(=O)OC(C)(C)CCC(=O)[C@](C)(O)[C@H]1CC[C@@]2(C)[C@@H]3CC=C4[C@@H](CCC(=O)C4(C)C)[C@]3(C)C(=O)C[C@]12C`, the values for the pIC50 in assay [1] and in assay [2] were 4.94 and less than 4.00, respectively.

In the case of `CC(=O)O[C@H]1C(=O)[C@@]2(C)[C@H]([C@H](OC(=O)c3ccccc3)[C@]3(O)C[C@H](OC(=O)[C@H](O)[C@@H](NC(=O)c4ccccc4)c4ccccc4)C(C)=C1C3(C)C)[C@]1(OC(C)=O)CO[C@@H]1C[C@@H]2O` [PACLITAXEL], the pIC50 in assay [1] was 6.72; in assay [2] it was 5.94. For the same compound, in assay [3], the “Ratio IC50” value amounted to 6.1.

For `CC(=O)O[C@H]1C[C@@H]2C(=CC[C@@H]3[C@@]2(C)C(=O)C[C@]2(C)[C@@H]([C@@](C)(O)C(=O)CC=C(C)C)[C@H](OC(C)=O)C[C@@]32C)C(C)(C)C1=O`, the pIC50 in assay [1] is 4.37; in assay [2], less than 4.00.

Take `CC(=O)[C@H]1[C@H](OC(=O)c2ccccc2)C[C@@]2(C)[C@@H]3CC=C4[C@@H](C[C@H](OC(=O)c5ccccc5)[C@@H](O)C4(C)C)[C@]3(C)C(=O)C[C@]12C`: the negative-log IC50 (pIC50) in assay [1] and in assay [2] was less than 4.00 in each case.

As for `CC(=O)OC(C)(C)CCC(=O)[C@](C)(O)[C@H]1[C@H](O)C[C@@]2(C)[C@@H]3CC=C4[C@@H](C=CC(=O)C4(C)C)[C@]3(C)C(=O)C[C@]12C`, the pIC50 in assay [1] is 4.11; in assay [2], 4.06. Further, the “Ratio IC50” value in assay [3] was determined as 1.1.

Regarding `CC(=O)O[C@H]1C[C@@H]2C(=CC[C@@H]3[C@@]2(C)C(=O)C[C@]2(C)[C@@H]([C@@](C)(O)C(=O)/C=C/C(C)(C)OC(C)=O)[C@H](OC(C)=O)C[C@@]32C)C(C)(C)C1=O`, the negative logarithm of the IC50 (pIC50) in assay [1] is 5.58; in assay [2], 4.83. Besides, the “Ratio IC50” value in assay [3] worked out at 5.5.

Consider `CC(=O)OC(C)(C)CCC(=O)[C@](C)(O)[C@H]1[C@H](OC(=O)CCC(=O)O)C[C@@]2(C)[C@@H]3CC=C4[C@@H](C[C@H](OC(=O)CCC(=O)O)C(=O)C4(C)C)[C@]3(C)C(=O)C[C@]12C`, for which the negative logarithm of the IC50 (pIC50) in assay [1] and in assay [2] was less than 4.00 in each case.

Consider `CC(=O)[C@H]1[C@H](O)C[C@@]2(C)[C@@H]3CC=C4[C@@H](C=C(O)C(=O)C4(C)C)[C@]3(C)C(=O)C[C@]12C`, for which the pIC50 in assay [1] and in assay [2] was less than 4.00 throughout.

Consider `CC(=O)OC(C)(C)CCC(=O)[C@](C)(O)[C@H]1[C@H](O)C[C@@]2(C)[C@@H]3CC=C4[C@@H](CCC(=O)C4(C)C)[C@]3(C)C(=O)C[C@]12C`, for which the pIC50 in assay [1] is 4.18; in assay [2], less than 4.00.

In the case of `CC(=O)OC(C)(C)CCC(=O)[C@](C)(O)[C@H]1C(=O)C[C@@]2(C)[C@@H]3CC=C4[C@@H](C=C(O)C(=O)C4(C)C)[C@]3(C)C(=O)C[C@]12C`, the negative logarithm of the IC50 (pIC50) in assay [1] and in assay [2] was less than 4.00 throughout.

Regarding `CC(=O)OC(C)(C)CCC(=O)[C@](C)(O)[C@H]1[C@H](OC(=O)n2ccnc2)C[C@@]2(C)[C@@H]3CC=C4[C@@H](C[C@H](OC(=O)n5ccnc5)C(=O)C4(C)C)[C@]3(C)C(=O)C[C@]12C`, the pIC50 in assay [1] and in assay [2] was less than 4.00 each time.

Consider `CC(=O)OC(C)(C)/C=C/C(=O)[C@](C)(O)[C@H]1[C@H](O)C[C@@]2(C)[C@@H]3CC=C4[C@H](C[C@H](O)C(=O)C4(C)C)[C@]3(C)C(=O)C[C@]12C` [CUCURBITACIN B], for which the results for the pIC50 in assay [1] and in assay [2] were 7.40 and 6.89, respectively. The “Ratio IC50” value in assay [3] is reported as 3.3.

With `CC(=O)OC(C)(C)/C=C/C(=O)[C@](C)(O)[C@H]1[C@H](O)C[C@@]2(C)[C@@H]3CC=C4[C@@H](C[C@H](Br)C(=O)C4(C)C)[C@]3(C)C(=O)C[C@]12C`, the pIC50 is 6.92 in assay [1] and 5.88 in assay [2]. The “Ratio IC50” value in assay [3] turned out to be 11.1.

With `CC(=O)OC(C)(C)CCC(=O)[C@](C)(O)[C@H]1[C@H](O)C[C@@]2(C)[C@@H]3CC=C4[C@@H](Cc5sc(N)nc5C4(C)C)[C@]3(C)C(=O)C[C@]12C`, the negative logarithm of the IC50 (pIC50) in assay [1] and in assay [2] was less than 4.00 throughout.

As to `CC(=O)OC(C)(C)CCC(=O)[C@](C)(O)[C@H]1[C@H](O)C[C@@]2(C)[C@@H]3CC=C4[C@@H](C[C@H](OC(=O)c5ccccc5)C(=O)C4(C)C)[C@]3(C)C(=O)C[C@]12C`, the negative logarithm of the IC50 (pIC50) in assay [1] and in assay [2] was less than 4.00 in each case.

As for `CC(=O)OC(C)(C)/C=C/C(=O)[C@](C)(O)[C@H]1[C@H](O)C[C@@]2(C)[C@@H]3CC=C4[C@@H](C=C(N)C(=O)C4(C)C)[C@]3(C)C(=O)C[C@]12C`, the negative-log IC50 (pIC50) was 6.92 in assay [1] and 6.38 in assay [2]. Moreover, the “Ratio IC50” value in assay [3] is on record as 3.5.

With `CC(=O)OC(C)(C)CCC(=O)[C@](C)(O)[C@H]1[C@H](O)C[C@@]2(C)[C@@H]3CC=C4[C@@H](C=C(N)C(=O)C4(C)C)[C@]3(C)C(=O)C[C@]12C`, the pIC50 in assay [1] and in assay [2] was less than 4.00 each time.

For `CC(=O)O[C@H]1C[C@@H]2C(=CC[C@@H]3[C@@]2(C)C(=O)C[C@]2(C)[C@@H]([C@@](C)(OC(=O)C(F)(F)F)C(=O)CCC(C)(C)OC(C)=O)[C@H](OC(C)=O)C[C@@]32C)C(C)(C)C1=O`, the negative logarithm of the IC50 (pIC50) in assay [1] and in assay [2] was less than 4.00 in each case.

Consider `CC(=O)OC(C)(C)CCC(=O)[C@](C)(O)[C@H]1[C@H](O)C[C@@]2(C)[C@@H]3CC=C4[C@@H](C[C@H](Br)C(=O)C4(C)C)[C@]3(C)C(=O)C[C@]12C`, for which the values for the pIC50 in assay [1] and in assay [2] were 4.54 and 4.46, respectively. Also, the “Ratio IC50” value in assay [3] is recorded as 1.2.

For orientation: pIC50 means −log10 of the IC50, conventionally taken in molar units.

Source of the values: ChEMBL document CHEMBL2016559, “Synthesis and cytotoxic activity evaluation of dihydrocucurbitacin B and cucurbitacin B derivatives” (Bioorg Med Chem, 2012).
